ChEMBL document CHEMBL1799963, “Discovery of novel benzopyranyl tetracycles that act as inhibitors of osteoclastogenesis induced by receptor activator of NF-κB ligand” (J Med Chem, 2010)
Calls of active or inactive are those of the source. The rule behind the calls is not given here.

Key:
RAW264.7 [1] = test: Inhibition of RANKL-induced osteoclastogenesis in mouse RAW264.7 cells assessed as TRAP-positive cells at 10 uM after 1 hr by microplate reader assay; format: functional; design: scale not given: the % may be the effect or the level left
Method in brief: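 RAW264.7 plated at 1 10^3 cells/well in α-MEM/10% FBS with 100 ng/mL RANKL; compound (10 μM) or DMSO vehicle added after 24 h. On day 4, cells fixed (10% formalin 10 min, 95% ethanol 1 min). TRAP activity measured in 50 mM citrate pH 4.6 with 10 mM tartrate and 5 mM p-nitrophenylphosphate for 1 h, stopped with 0.1 N NaOH, A410. Triplicate; 100% = RANKL minus vehicle difference.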

[2] = Cytotoxicity against mouse RAW264.7 cells assessed as cell viability at 30 uM after day 1 by CCK-8 assay; format: cell-based; conditions: read-out: Activity
Method in brief: (§1)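 RAW264.7 cells exposed to compound at 30 μM final for 1 day or 4 days; viability read by CCK-8 assay.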

[3] = Cytotoxicity against mouse RAW264.7 cells assessed as cell viability at 30 uM after day 4 by CCK-8 assay; format: cell-based; conditions: read-out: Activity; method in brief: as §1
RAW264.7 [4] = test: Inhibition of RANKL-induced osteoclastogenesis in mouse RAW264.7 cells assessed as decrease in TRAP-positive cells after 1 hr by microplate reader assay; format: functional, cell-based; conditions: RAW264.7, 1 h
Method in brief: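 RAW264.7 in α-MEM/10% FBS plus 100 ng/mL RANKL; compound or DMSO vehicle added after 24 h, dose-dependent series. On day 4, cells fixed and TRAP activity read as p-nitrophenylphosphate (5 mM) hydrolysis in tartrate-containing citrate buffer pH 4.6, 1 h, NaOH stop, A410. IC50 derived; triplicate.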

Macrophage = test: Inhibition of RANKL-induced osteoclastogenesis in BALB/c mouse Bone marrow macrophages assessed as decrease in TRAP-positive cells after 1 hr by microplate reader assay; format: functional, cell-based
Method in brief: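 BALB/c femur/tibia monocytes grown 1 day with 10 ng/mL M-CSF, then nonadherent cells 3 days with 30 ng/mL M-CSF. Adherent BMMs plated at 3 10^5 cells/well with 100 ng/mL RANKL and 30 ng/mL M-CSF, then given compound dose series. TRAP activity read via p-nitrophenylphosphate hydrolysis (pH 4.6 citrate, tartrate, 1 h, A410). IC50 derived.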

[5] = Inhibition of NFkappa signaling in mouse RAW264.7 cells assessed as reduction in RANKL-induced transcriptional activation on NF-kappaB by luciferase reporter gene assay; format: cell-based
RAW264.7 [6] = test: Inhibition of c-Src mRNA expression in mouse RAW264.7 cells at 10 uM by RT-PCR analysis; format: functional, cell-based
RAW264.7 [7] = test: Inhibition of MMP-7 mRNA expression in mouse RAW264.7 cells at 10 uM by RT-PCR analysis; format: functional, cell-based
RAW264.7 [8] = test: Inhibition of TRAP mRNA expression in mouse RAW264.7 cells at 10 uM by RT-PCR analysis; format: functional, cell-based
RAW264.7 [9] = test: Downregulation of RANKL-induced c-fos mRNA expression in mouse RAW264.7 cells at 10 uM by RT-PCR analysis; format: functional, cell-based
RAW264.7 [10] = test: Downregulation of RANKL-induced NFATc1 mRNA expression in mouse RAW264.7 cells at 10 uM by RT-PCR analysis; format: functional, cell-based
RAW264.7 [11] = test: Downregulation of RANKL-induced fra2 mRNA expression in mouse RAW264.7 cells at 10 uM by RT-PCR analysis; format: functional, cell-based
RAW264.7 [12] = test: Inhibition of RANKL-induced ERK phosphorylation in mouse RAW264.7 cells at 10 uM by Western blot analysis; format: cell-based
[13] = Inhibition of NFkappa signaling in mouse RAW264.7 cells assessed as reduction in RANKL-induced transcriptional activation on NF-kappaB at 10 uM by luciferase reporter gene assay; format: cell-based

In the case of `CC1(C)Oc2cc(O)ccc2C2C1=CCn1c(=O)n(-c3ccccc3I)c(=O)n12` (centres undefined), the Activity (RAW264.7 [1]) is reported as 101%.

`COc1cccc(-n2c(=O)n3n(c2=O)C2C(=CC3)C(C)(C)Oc3cc(O)ccc32)c1` (centres undefined) showed an Activity (RAW264.7 [1]) of 86%.

Work on `CC1(C)Oc2cc(O)ccc2C2C1=CCn1c(=O)n(Cc3ccccc3)c(=O)n12` (centres undefined) yielded an Activity (RAW264.7 [1]) of 98%.

`CC1(C)Oc2cc(O)ccc2C2C1=CCn1c(=O)n(-c3ccc(Br)cc3)c(=O)n12` (centres undefined) showed an Activity (RAW264.7 [1]) of 83%.

Work on `COc1ccc2c(c1)C1C(=CCn3c(=O)n(-c4ccccc4)c(=O)n31)C(C)(C)O2` (centres undefined) yielded an Activity (RAW264.7 [1]) of 100%.

With `O=c1n(-c2ccccc2)c(=O)n2n1CC=C1C2c2ccc(O)cc2OC12CCCC2` (centres undefined) the Activity (RAW264.7 [1]) was 30%, the viability at 1 day, 30 µM [2] was 77.8% and the viability at 4 day, 30 µM [3] was 46%. The IC50 (RAW264.7 [4]) was 5.09 µM and the IC50 (Macrophage) was 6.05 µM.

Work on `CC1(C)Oc2cc(O)ccc2C2C1=CCn1c(=O)n(-c3ccccc3Cl)c(=O)n12` (centres undefined) yielded an Activity (RAW264.7 [1]) of 95%.

`CC1(C)Oc2cc(O)ccc2C2C1=CCn1c(=O)n(-c3ccc(C(C)(C)C)cc3)c(=O)n12` (centres undefined) gave an Activity (RAW264.7 [1]) of 53%, a viability at 1 day, 30 µM [2] of 79.7% and a viability at 4 day, 30 µM [3] of 73.4%. It also gave an IC50 (RAW264.7 [4]) of 6.94 µM and an IC50 (Macrophage) of 6.77 µM.

In the case of `CC1(C)Oc2cc(O)ccc2C2C1=CCn1c(=O)n(-c3ccc(F)cc3)c(=O)n12` (centres undefined), the Activity (RAW264.7 [1]) is reported as 68%, the viability at 1 day, 30 µM [2] is reported as 99% and the viability at 4 day, 30 µM [3] is reported as 80.7%. For the same compound, the IC50 (RAW264.7 [4]) was 8.08 µM and the IC50 (Macrophage) was 11.9 µM.

`Cn1c(=O)n2n(c1=O)C1C(=CC2)C(C)(C)Oc2cc(O)ccc21` (centres undefined) gave an Activity (RAW264.7 [1]) of 95%.

With `CC1(C)Oc2cc(O)ccc2C2C1=CCn1c(=O)n(C3CCCCC3)c(=O)n12` (centres undefined) the Activity (RAW264.7 [1]) was 113%.

With `Cc1ccc(-n2c(=O)n3n(c2=O)C2C(=CC3)C(C)(C)Oc3cc(O)ccc32)cc1` (centres undefined) the Activity (RAW264.7 [1]) was 50%, the viability at 1 day, 30 µM [2] was 100% and the viability at 4 day, 30 µM [3] was 86.9%. For the same compound, the IC50 (RAW264.7 [4]) was 7.97 µM, the IC50 (Macrophage) was 7.05 µM and the inhibition [5] was “Dose-dependent effect”. The inhibition (RAW264.7 [6]) was “Active”, the inhibition (RAW264.7 [7]) was “Active” and the inhibition (RAW264.7 [8]) was “Active”. For the same compound, the Activity (RAW264.7 [9]) was “Active”, the Activity (RAW264.7 [10]) was “Active” and the Activity (RAW264.7 [11]) was “Active”. For the same compound, the inhibition (RAW264.7 [12]) was “Active”.

With `CC1(C)Oc2cc(O)ccc2C2C1=CCn1c(=O)n(-c3ccccc3)c(=O)n12` (centres undefined) the Activity (RAW264.7 [1]) was 43%, the viability at 1 day, 30 µM [2] was 85.9% and the viability at 4 day, 30 µM [3] was 74%. The IC50 (RAW264.7 [4]) was 7.07 µM, the IC50 (Macrophage) was 6.13 µM and the inhibition [5] was “Dose-dependent effect”. The inhibition (RAW264.7 [6]) was “Active”, the inhibition (RAW264.7 [7]) was “Active” and the inhibition (RAW264.7 [8]) was “Active”. For the same compound, the Activity (RAW264.7 [9]) was “Active”, the Activity (RAW264.7 [10]) was “Active” and the Activity (RAW264.7 [11]) was “Active”. For the same compound, the inhibition (RAW264.7 [12]) was “Active”.

`CC(=O)N1CCC2(CC1)Oc1cc(O)ccc1C1C2=CCn2c(=O)n(-c3ccccc3)c(=O)n21` (centres undefined) gave an Activity (RAW264.7 [1]) of 113%.

With `COc1ccc2c(c1O)OC(C)(C)C1=CCn3c(=O)n(-c4ccccc4)c(=O)n3C12` (centres undefined) the Activity (RAW264.7 [1]) was 69% and the IC50 (Macrophage) was 22.2 µM.

With `CC1(C)Oc2ccccc2C2C1=CCn1c(=O)n(-c3ccccc3)c(=O)n12` (centres undefined) the Activity (RAW264.7 [1]) was 104%, the inhibition [13] was “Active” and the inhibition (RAW264.7 [6]) was “inactive”. For the same compound, the inhibition (RAW264.7 [7]) was “inactive”, the inhibition (RAW264.7 [8]) was “inactive” and the Activity (RAW264.7 [9]) was “inactive”. The Activity (RAW264.7 [10]) was “inactive”, the Activity (RAW264.7 [11]) was “inactive” and the inhibition (RAW264.7 [12]) was “inactive”.

With `CC1(C)Oc2cc(O)ccc2C2C1=CCn1c(=O)n(-c3cccc([N+](=O)[O-])c3)c(=O)n12` (centres undefined) the Activity (RAW264.7 [1]) was 105%.

Compound `CNc1ccc2c(c1)OC(C)(C)C1=CCn3c(=O)n(-c4ccccc4)c(=O)n3C12` (centres undefined) has an Activity (RAW264.7 [1]) of 107%.

Compound `CC1(C)Oc2cc(F)ccc2C2C1=CCn1c(=O)n(-c3ccccc3)c(=O)n12` (centres undefined) has an Activity (RAW264.7 [1]) of 121%.

`COc1ccc2c(c1)OC(C)(C)C1=CCn3c(=O)n(-c4ccccc4)c(=O)n3C12` (centres undefined) gave an Activity (RAW264.7 [1]) of 108%.

`CCCN1CCC2(CC1)Oc1cc(O)ccc1C1C2=CCn2c(=O)n(-c3ccccc3)c(=O)n21` (centres undefined) showed an Activity (RAW264.7 [1]) of 99%.

For `COc1ccc(-n2c(=O)n3n(c2=O)C2C(=CC3)C(C)(C)Oc3cc(O)ccc32)cc1` (centres undefined), the Activity (RAW264.7 [1]) was 93%.

In the case of `CC1(C)Oc2cc(O)ccc2C2C1=CCn1c(=O)n(-c3ccc(Cl)cc3)c(=O)n12` (centres undefined), the Activity (RAW264.7 [1]) is reported as 112%.

Compound `COc1cc2c(cc1OC)C1C(=CCn3c(=O)n(-c4ccccc4)c(=O)n31)C(C)(C)O2` (centres undefined) has an Activity (RAW264.7 [1]) of 99%.
